Source: ChEMBL document CHEMBL1148054, “Chemical and bioactive constituents from Zanthoxylum simulans” (J Nat Prod, 1994)
The source made the active and inactive calls. The calls are words filed in the database; no cut-off is given here.

Experiments:
Format in all cases: functional
[1] = test system: HL-60; test: Induction of cell differentiation in human HL60 cells assessed as alpha naphthyl esterase activity at 0.0001 uM after 4 days
Outline: (§1)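 HL-60 cells in RPMI 1640 with 5% heat-inactivated calf serum at 37° under 5% CO2. Log-phase cells diluted to 1.2×10^5 cells/ml and preincubated 18 h, then samples added in DMSO (final 0.1%, DMSO controls). Cells scored after 4 days.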

[2] = test system: HL-60; test: Induction of terminal cell differentiation in human HL60 cells assessed as inhibition of [3H]thymidine incorporation at 0.0001 uM after 4 days; set-up: scale not given: the % may be the effect or the level left
Outline: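 After 4-day sample treatment, 100 μl of HL-60 cells pulsed with 0.5 μCi/ml [3H]thymidine (65 Ci/mmol) for 16 h. Cells harvested and counted by liquid scintillation. Incorporation per 10^6 cells given as sample DPM divided by DMSO-control DPM.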

[3] = test system: HL-60; test: Induction of terminal cell differentiation in human HL60 cells assessed as naphthol AS-D chloroacetate esterase activity at 0.01 uM after 4 days
Outline: (§2)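 HL-60 cells were grown in RPMI 1640 with 5% heat-inactivated calf serum at 37°, 5% CO2. They were diluted to 1.2×10^5 cells/ml, preincubated 18 h, then exposed 4 days to DMSO-dissolved samples (final DMSO 0.1%, matched vehicle controls). Specific esterase (naphthol AS-D chloroacetate) was scored cytochemically with a commercial kit as the percentage of differentiated cells.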

[4] = test system: HL-60; test: Induction of terminal cell differentiation in human HL60 cells at 0.1 uM after 4 days by NBT reduction assay
Outline: (§3)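 Log-phase HL-60 cells (RPMI 1640, 5% heat-inactivated calf serum, 37°, 5% CO2) were diluted to 1.2×10^5 cells/ml, preincubated 18 h, then treated 4 days with samples in DMSO (final 0.1%; DMSO controls). 10^6 cells were mixed 1:1 with fresh PBS holding 2 mg/ml NBT and 5 μg/ml TPA, 1 h at 37°. Formazan-positive cells were counted microscopically as % NBT-positive.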

[5] = test system: HL-60; test: Induction of terminal cell differentiation in human HL60 cells assessed as inhibition of [3H]thymidine incorporation at 0.1 uM after 4 days; set-up: scale not given: the % may be the effect or the level left
Outline: (§4)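 HL-60 cells were kept in RPMI 1640 with 5% heat-inactivated calf serum and penicillin/streptomycin at 37° under 5% CO2. Log-phase cells were diluted to 1.2×10^5 cells/ml and preincubated 18 h. Samples were added in DMSO (final 0.1%; vehicle controls matched) for 4 days. Aliquots then got 0.5 μCi/ml [3H]thymidine for 16 h more, were harvested and scintillation-counted. % incorporation per 10^6 cells = sample DPM / DMSO-control DPM.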

[6] = test system: HL-60; test: Induction of terminal cell differentiation in human HL60 cells assessed as inhibition of [3H]thymidine incorporation at 1 uM after 4 days; set-up: scale not given: the % may be the effect or the level left; outline: as §4
[7] = test system: HL-60; test: Induction of cell differentiation in human HL60 cells assessed as alpha naphthyl esterase activity at 0.001 uM after 4 days; outline: as §1
[8] = test system: HL-60; test: Induction of terminal cell differentiation in human HL60 cells assessed as cell viability at 0.0001 uM by trypan blue exclusion method; conditions: read-out: Activity
Outline: (§5)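 HL-60 cells preincubated 18 h at 1.2×10^5 cells/ml, then exposed 4 days to samples in DMSO (final 0.1%). Viability by trypan blue exclusion: viable/(viable+dead)×100. Cell counts also taken after 4 days.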

[9] = test system: HL-60; test: Induction of terminal cell differentiation in human HL60 cells assessed as naphthol AS-D chloroacetate esterase activity at 0.0001 uM after 4 days; outline: as §2
[10] = test system: HL-60; test: Induction of terminal cell differentiation in human HL60 cells at 0.01 uM after 4 days by NBT reduction assay; outline: as §3
[11] = test system: HL-60; test: Induction of cell differentiation in human HL60 cells assessed as alpha naphthyl esterase activity at 0.01 uM after 4 days; outline: as §1
[12] = test system: HL-60; test: Induction of cell differentiation in human HL60 cells assessed as alpha naphthyl esterase activity at 0.1 uM after 4 days; outline: as §1
[13] = test system: HL-60; test: Induction of terminal cell differentiation in human HL60 cells assessed as cell viability at 0.001 uM by trypan blue exclusion method; conditions: read-out: Activity; outline: as §5
[14] = test system: HL-60; test: Induction of cell differentiation in human HL60 cells assessed as alpha naphthyl esterase activity at 1 uM after 4 days; outline: as §1
[15] = test system: HL-60; test: Induction of terminal cell differentiation in human HL60 cells assessed as cell viability at 0.01 uM by trypan blue exclusion method; conditions: read-out: Activity; outline: as §5
[16] = test system: HL-60; test: Induction of terminal cell differentiation in human HL60 cells assessed as naphthol AS-D chloroacetate esterase activity at 1 uM after 4 days; outline: as §2
[17] = test system: HL-60; test: Induction of terminal cell differentiation in human HL60 cells assessed as inhibition of [3H]thymidine incorporation at 0.001 uM after 4 days; set-up: scale not given: the % may be the effect or the level left; outline: as §4
[18] = test system: HL-60; test: Induction of terminal cell differentiation in human HL60 cells assessed as cell viability at 0.1 uM by trypan blue exclusion method; conditions: read-out: Activity; outline: as §5
[19] = test system: HL-60; test: Induction of terminal cell differentiation in human HL60 cells assessed as cell viability at 1 uM by trypan blue exclusion method; conditions: read-out: Activity; outline: as §5
[20] = test system: HL-60; test: Induction of terminal cell differentiation in human HL60 cells assessed as inhibition of [3H]thymidine incorporation at 0.01 uM after 4 days; set-up: scale not given: the % may be the effect or the level left; outline: as §4
[21] = test system: HL-60; test: Induction of terminal cell differentiation in human HL60 cells at 1 uM after 4 days by NBT reduction assay; outline: as §3
[22] = test system: HL-60; test: Induction of terminal cell differentiation in human HL60 cells at 0.0001 uM after 4 days by NBT reduction assay; outline: as §3
[23] = test system: HL-60; test: Induction of terminal cell differentiation in human HL60 cells assessed as naphthol AS-D chloroacetate esterase activity at 0.1 uM after 4 days; outline: as §2
[24] = test system: HL-60; test: Induction of terminal cell differentiation in human HL60 cells assessed as naphthol AS-D chloroacetate esterase activity at 0.001 uM after 4 days; outline: as §2
[25] = test system: HL-60; test: Induction of terminal cell differentiation in human HL60 cells at 0.001 uM after 4 days by NBT reduction assay; outline: as §3
[26] = test system: Platelet; test: Antiplatelet activity against rabbit platelet assessed as inhibition of platelet activating factor-induced platelet aggregation at 100 ug/ml; conditions: Oryctolagus cuniculus
[27] = test system: Platelet; test: Antiplatelet activity against rabbit platelet assessed as inhibition of collagen-induced platelet aggregation at 100 ug/ml; conditions: Oryctolagus cuniculus
[28] = test system: Platelet; test: Antiplatelet activity against rabbit platelet assessed as inhibition of arachidonic acid-induced platelet aggregation at 100 ug/ml; conditions: Oryctolagus cuniculus

## C=C1/C(=C\C=C2/CCC[C@]3(C)[C@@H]([C@H](C)CCCC(C)(C)O)CC[C@@H]23)C[C@@H](O)C[C@@H]1O [CALCITRIOL]
[1]
  Activity: 2.5%
[2]
  Activity: 6%
[3]
  Activity: 4%
[4]
  Activity: 80%
[5]
  Activity: 92%
[6]
  Activity: 95.3%
[7]
  Activity: 14%
[8]
  viability at 0.0001 µM: 98%
[9]
  Activity: 5%
[10]
  Activity: 73.3%
[11]
  Activity: 68%
[12]
  Activity: 90.1%
[13]
  viability at 0.001 µM: 99%
[14]
  Activity: 95.3%
[15]
  viability at 0.01 µM: 97%
[16]
  Activity: 2%
[17]
  Activity: 32.3%
[18]
  viability at 0.1 µM: 95%
[19]
  viability at 1 µM: 92%
[20]
  Activity: 58.3%
[21]
  Activity: 90.5%
[22]
  Activity: 8.8%
[23]
  Activity: 2%
[24]
  Activity: 4.6%
[25]
  Activity: 28.5%

## Oc1cnc2c(ccc3cc4c(cc32)OCO4)c1
[26]
  Activity: inactive
[27]
  Activity: inactive
[28]
  Activity: inactive
